These results are taken from article PMC10194142 (Virus Research, 2023).

The target in data set [1] is T1, ZIKV NS2B-NS3 protease (Zika virus, UniProt Q32ZE1).
T1 sequence (Q32ZE1 with tags, fused parts or gaps DEL1468-1489/Y1490G/V1491G/Y1492G/V1493G/K1494S/T1495G/K1497G/R1498G): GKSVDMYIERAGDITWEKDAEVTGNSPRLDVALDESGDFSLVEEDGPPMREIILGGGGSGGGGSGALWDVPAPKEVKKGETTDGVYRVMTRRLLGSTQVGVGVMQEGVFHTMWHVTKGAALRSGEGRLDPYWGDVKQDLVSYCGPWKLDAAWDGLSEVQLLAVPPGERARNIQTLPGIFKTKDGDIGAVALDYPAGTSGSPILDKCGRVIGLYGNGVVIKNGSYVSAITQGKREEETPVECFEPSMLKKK
Nature of the data set: ZIKV NS2B-NS3 enzyme-based fluorescence peptide cleavage assay. In kind it is biochemical. The settings on record: for protease activity inhibition efficacy in screening: inhibitor concentration of 50 μM, 5 μM protease, 10 μM substrate. In a few lines: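 His-tagged NS2B-NS3 protease was expressed in E. coli BL21(DE3) and purified by metal-affinity chromatography. Test compound at 6.25–100 μM was incubated with 5 μM protease in cleavage buffer for 30 min at 37 °C, then with 10 μM Boc-KKR-AMC for 1 h. AMC fluorescence was read at ex 355 / em 455 nm. Activity is expressed as % of the protease-alone control.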

Data set [2] in a line: Cell viability by ATPlite. The data set is classed as cell-based. The following applies: human, Huh-7 cells. (In general: In ATP-based viability assays light output follows the ATP content of the culture.)
The target in data set [3] is T1, ZIKV NS2B-NS3 protease. In words: Kinetic analysis of inhibition mechanism. In kind it is biochemical. The following applies: for inhibition mechanism: 75 μM compound, 5 μM protease, Boc-KKR-AMC 0 to 20 μM; for Kcat / Vmax value: protease with 75 μM compound; for Kcat: untreated protease 0.0142; for Vmax value: untreated protease 0.071. In a few lines: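 Purified His-tagged NS2B-NS3 protease was expressed in E. coli BL21(DE3). 5 μM protease was preincubated with 75 μM test compound in cleavage buffer for 30 min at 37 °C. Boc-KKR-AMC at 0–20 μM was then added for 1 h at 37 °C. Released AMC was read at ex 355 / em 455 nm against an AMC standard curve. Mechanism was assigned from Lineweaver-Burk plots.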

The test system of a further data set is ZIKV (MR-766). In words: ZIKV RNA replication in infected Huh-7 cells by RT-qPCR. In kind it is cell-based, Zika virus. The settings on record: for inhibition of ZIKV replication (ZIKV RNA level): 0.2, 0.69, 2, 6 μM for 72 h, Huh-7, MOI 0.1; for EC50: Zika virus, Huh-7, 72 h; for Selectivity index (SI = CC50/EC50): Huh-7 cells. (In general: Quantitative PCR measures a nucleic acid by following its amplification.)

Data set [4] deals with ZIKV. In words: ZIKV-infected ICR suckling mouse model. The data set is classed as in vivo. In a few lines: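 Six-day-old ICR suckling mice (n = 6 per group) were injected intracerebrally with 10^4 pfu ZIKV. Mock mice received 60 °C heat-inactivated virus. Saline or test compound (1 or 10 mg/kg, i.c.) was given at days 1, 3 and 5 post-infection. At day 6, 0.1 g brain was lysed in RIPA for NS2B western blot. The remaining brain had H&E and IHC (NS1, Ly6C), with infiltration quantified. Data are mean ± SD.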

The subject of data set [5] is ZIKV. The following applies: plaque reduction assay; ref Chan et al., 2017; cited from earlier work. In general terms: In a plaque reduction assay, fewer plaques than in the control indicate reduced infectivity or spread.
The subject of data set [6] is ZIKV. The following applies: primary placental cells, dose range of 0.2 to 1 μM; ref Tabata et al., 2016; cited from earlier work.

For orientation: IC50 means the midpoint of a concentration-inhibition curve. The low end stands for inhibition by little substance, the high end for a need for much substance. With `CC(=O)Oc1ccc(C=C2C(=O)N(c3ccccc3)C(=S)N(c3ccccc3)C2=O)cc1` [Compound 1, 4-((4,6-dioxo-1,3-diphenyl-2-thioxotetrahydropyrimidin-5(2H)-ylidene)methyl)phenyl acetate], the IC50 against ZIKV NS2B-NS3 protease [1] is 63.4 µM.

In general, CC50 refers to the concentration that lowers cell viability or growth by half. Higher therefore signals better tolerance by the cells. As a reminder, the EC50 is the midpoint of the concentration-response curve. In data set [2], `COc1cc(C=C2C(=O)N(c3ccc(C)cc3)C(=S)N(c3ccc(C)cc3)C2=O)cc(Br)c1O` [Compound 8, 5-(3‑bromo-4‑hydroxy-5-methoxybenzylidene)−2-thioxo-1,3-di-p-tolyldihydropyrimidine-4,6(1H,5H)-dione] came in with a half-maximal cytotoxic concentration (CC50) at 48 h above 200 µM. Moreover, on ZIKV NS2B-NS3 protease [3], the inhibition mechanism entry is listed as “non-competitive”, the Kcat stood at 0.00015 s⁻¹ and the Vmax value was determined as 0.045 µmol/min. In addition, in the data set on ZIKV (MR-766), the “inhibition of ZIKV replication (ZIKV RNA level)” value (“inhibition of ZIKV replication” for short) is recorded as “could significantly inhibit ZIKV replication” and the EC50 worked out at 0.52 µM. The “survival (protection from lethal ZIKV infection)” value in the data set with ZIKV [4] (1 mg/kg or 10 mg/kg on days 1, 3, 5, observed 6 days, vs saline) is on record as “protected all ZIKV-infected suckling mice from lethal ZIKV infection”. In addition, in the data set with ZIKV [4] (1 mg/kg or 10 mg/kg on days 1, 3, 5, vs saline), the “clinical score (sickness)” value is given as “a delay in the sickness induced by ZIKV infection”. In the data set on ZIKV [4] (6 dpi, vs saline-treated group), the “Ly6C+ monocyte infiltration in brain tissue” value was “significantly less accumulated”, the “ZIKV NS1 level in brain tissue (IHC)” value is listed as “significantly decreased” and the “ZIKV NS2B protein level in brain tissue (western blot)” value is recorded as “significantly decreased”. Besides, on ZIKV NS2B-NS3 protease [1], 6.85 µM corresponded to half-maximal inhibition (IC50) and the “protease activity inhibition efficacy in screening” value is reported as “better protease activity inhibition efficacy than others”.

At ZIKV NS2B-NS3 protease [1], `CCc1ccc(S(=O)(=O)/N=C2\C=C(NS(=O)(=O)c3ccccc3)C(=O)c3ccccc32)cc1` [Compound 5, (E)−4-ethyl-N-(4-oxo-3-(phenylsulfonamido)naphthalen-1(4H)-ylidene)benzene sulfonamide] gave a 50% inhibitory concentration (IC50) above 100 µM.

As for `COc1cc(C=C2C(=O)N(c3ccccc3)C(=S)N(c3ccccc3)C2=O)cc(I)c1OCc1ccccc1Cl` [Compound 3, 5-(4-((2-chlorobenzyl)oxy)−3-iodo-5-methoxybenzylidene)−1,3-diphenyl-2-thioxodihydropyrimidine-4,6(1H,5H)-dione], the half-maximal cytotoxic concentration (CC50) at 48 h in data set [2] was above 200 µM. Further, on ZIKV NS2B-NS3 protease [3], the inhibition mechanism entry was “non-competitive”, the Kcat is 0.00013 s⁻¹ and the Vmax value was found to be 0.040 µmol/min. For the same compound, in the data set with ZIKV (MR-766), the “inhibition of ZIKV replication” value is recorded as “could significantly inhibit ZIKV replication” and the midpoint of the response, the EC50, lay at 2.15 µM. At ZIKV NS2B-NS3 protease [1], the IC50 was found to be 14 µM and the “protease activity inhibition efficacy in screening” value is “better protease activity inhibition efficacy than others”.

Turning to `COc1cc(C=C2C(=O)N(c3ccccc3)C(=S)N(c3ccccc3)C2=O)cc(Br)c1OCc1cccc2ccccc12` [Compound 2, 5-(3‑bromo-5‑methoxy-4-(naphthalen-1-ylmethoxy)benzylidene)−1,3-diphenyl-2-thioxodihydropyrimidine-4,6(1H,5H)-dione], at ZIKV NS2B-NS3 protease [1], the half-maximal inhibitory concentration (IC50) stood at 72.5 µM.

In the case of `CC(C)C[C@H]1C(=O)N2CCC[C@H]2[C@]2(O)O[C@](NC(=O)[C@@H]3C=C4c5cccc6[nH]c(Br)c(c56)C[C@H]4N(C)C3)(C(C)C)C(=O)N12` [bromocriptine], in the data set with ZIKV [5], the ZIKV-mediated plaque reduction is reported as around 100%.

`Cc1ccc(S(=O)(=O)/N=C2\C=C(NS(=O)(=O)c3ccccc3)C(=O)c3ccccc32)cc1` [Compound 7, (E)−4-methyl-N-(4-oxo-3-(phenylsulfonamido)naphthalen-1(4H)-ylidene)benzenesulfonamide] yielded an IC50 against ZIKV NS2B-NS3 protease [1] above 100 µM.

As to duramycin, the “block of ZIKV infection” value in the data set on ZIKV [6] is listed as above 80%.

`Cc1ccc(S(=O)(=O)/N=C2\C=C(NS(=O)(=O)c3ccccc3)C(=O)c3ccccc32)c(C)c1` [Compound 11, (E)−2,4-dimethyl-N-(4-oxo-3-(phenylsulfonamido)naphthalen-1(4H)-ylidene)benzenesulfonamide] yielded an IC50 against ZIKV NS2B-NS3 protease [1] above 100 µM.

Turning to `O=C1C(=Cc2cc(I)c(O)c(I)c2)C(=O)N(c2ccccc2)C(=S)N1c1ccccc1` [Compound 4, 5-(4‑hydroxy-3,5-diiodobenzylidene)−1,3-diphenyl-2-thioxodihydropyrimidine-4,6(1H,5H)-dione], the half-maximal inhibitory concentration (IC50) against ZIKV NS2B-NS3 protease [1] is above 100 µM.

With `Cc1ccc(NC(=O)COc2ccc(C=C3C(=O)N(c4ccccc4)C(=S)N(c4ccccc4)C3=O)cc2)cc1C` [Compound 9, N-(3,4-dimethylphenyl)−2-(4-((4,6-dioxo-1,3-diphenyl-2-thioxotetrahydropyrimidin-5(2H)-ylidene)methyl)phenoxy)acetamide], the CC50 at 48 h in data set [2] came to 61.5 µM. In addition, at ZIKV NS2B-NS3 protease [3], the inhibition mechanism entry is given as “non-competitive”, the Kcat came to 0.000143 s⁻¹ and the Vmax value is 0.043 µmol/min. Moreover, in the data set on ZIKV (MR-766), the “inhibition of ZIKV replication” value is “could significantly inhibit ZIKV replication”, the “Selectivity index (SI = CC50/EC50)” value stood at 17.46 and the EC50 was 3.52 µM. Also, on ZIKV NS2B-NS3 protease [1], the concentration for half-maximal inhibition (IC50) stood at 14.2 µM and the “protease activity inhibition efficacy in screening” value is on record as “better protease activity inhibition efficacy than others”.

Consider `Cc1cc(C)c(S(=O)(=O)/N=C2\C=C(NS(=O)(=O)c3ccccc3)C(=O)c3ccccc32)cc1C` [Compound 6, (E)−2,4,5-trimethyl-N-(4-oxo-3-(phenylsulfonamido)naphthalen-1(4H)-ylidene)benzenesulfonamide], for which the IC50 at ZIKV NS2B-NS3 protease [1] is above 100 µM.

For `Oc1cccc(-c2c3nc(c(-c4cccc(O)c4)c4ccc([nH]4)c(-c4cccc(O)c4)c4nc(c(-c5cccc(O)c5)c5ccc2[nH]5)CC4)C=C3)c1` [Temoporfin, reference compound], the CC50 at 48 h in data set [2] came out at 61.1 µM. Besides, in the data set with ZIKV (MR-766), the “Selectivity index (SI = CC50/EC50)” value was 30.53 and the EC50 was 2 µM. For the same compound, half-maximal inhibition at ZIKV NS2B-NS3 protease [1] (IC50) required 18.8 µM.

On to `CC(C)c1ccc(S(=O)(=O)/N=C2/C=C(NS(=O)(=O)c3ccccc3)C(=O)c3ccccc32)cc1` [Compound 10, (Z)−4-isopropyl-N-(4-oxo-3-(phenylsulfonamido)naphthalen-1(4H)-ylidene)benzenesulfonamide], for which the concentration for half-maximal inhibition (IC50) on ZIKV NS2B-NS3 protease [1] is above 100 µM.
